In ChEMBL document CHEMBL1156920, “Structural analogues of schweinfurthin F: probing the steric, electronic, and hydrophobic properties of the D-ring substructure” (Bioorg Med Chem, 2010):

Experiments:
[1] = Growth inhibition of human […] cells; assay type: functional
[2] = tested on: SF-539; test: Growth inhibition of human SF539 cells; assay type: functional
[3] = tested on: HL-60(TB); test: Growth inhibition of human HL-60(TB) cells; assay type: functional
[4] = tested on: SF-268; test: Growth inhibition of human SF268 cells; assay type: functional
[5] = tested on: T47D; test: Growth inhibition of human T47D cells; assay type: functional
[6] = tested on: CCRF-CEM; test: Growth inhibition of human CCRF-CEM cells; assay type: functional
[7] = tested on: HOP-92; test: Growth inhibition of human HOP92 cells; assay type: functional
[8] = tested on: HCC 2998; test: Growth inhibition of human HCC2998 cells; assay type: functional
[9] = tested on: SF-295; test: Growth inhibition of human SF295 cells; assay type: functional
[10] = tested on: NCI/ADR-RES; test: Growth inhibition of human NCI/ADR-RES cells; assay type: functional
[11] = tested on: OVCAR-5; test: Growth inhibition of human OVCAR5 cells; assay type: functional
[12] = tested on: PC-3; test: Growth inhibition of human PC3 cells; assay type: functional
[13] = tested on: CAKI-1; test: Growth inhibition of human Caki1 cells; assay type: functional
[14] = tested on: SNB-75; test: Growth inhibition of human SNB75 cells; assay type: functional
[15] = tested on: HCT-116; test: Growth inhibition of human HCT116 cells; assay type: functional
[16] = tested on: SK-MEL-2; test: Growth inhibition of human SK-MEL-2 cells; assay type: functional
[17] = tested on: SF-295; test: Cytotoxicity against human SF295 cells after 44 hrs by MTT assay; assay type: functional, cell-based; conditions: SF-295, 44 h
Procedure, shortened: (§1)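 SF-295 cells cultured in RPMI 1640 and A549 cells in F-12, each with 10% FBS, penicillin–streptomycin, amphotericin B and L-glutamine, at 37 °C in 5% CO2. Cells were grown to 60% confluency, then treated for 44 h. Medium was replaced with medium containing 0.06 mg/mL MTT (phenol red-free RPMI for SF-295) for 4 h. Acid/Triton/isopropanol stop solution was added, plates incubated overnight at 37 °C, OD read at 540 and 650 nm, and EC50 calculated.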

[18] = tested on: SR; test: Growth inhibition of human SR cells; assay type: functional
[19] = tested on: EKVX; test: Growth inhibition of human EKVX cells; assay type: functional
[20] = tested on: MOLT-4; test: Growth inhibition of human MOLT4 cells; assay type: functional
[21] = tested on: A549; test: Cytotoxicity against human A549 cells after 44 hrs by MTT assay; assay type: functional, cell-based; conditions: A549, 44 h; procedure, shortened: as §1
[22] = tested on: UO-31; test: Growth inhibition of human UO31 cells; assay type: functional
[23] = tested on: NCI-H226; test: Growth inhibition of human NCI-H226 cells; assay type: functional
[24] = tested on: ACHN; test: Growth inhibition of human ACHN cells; assay type: functional
[25] = tested on: KM12; test: Growth inhibition of human KM12 cells; assay type: functional
[26] = tested on: UACC-257; test: Growth inhibition of human UACC257 cells; assay type: functional
[27] = tested on: OVCAR-4; test: Growth inhibition of human OVCAR4 cells; assay type: functional
[28] = tested on: A549; test: Growth inhibition of human A549 cells; assay type: functional
[29] = tested on: SN12C; test: Growth inhibition of human SN12C cells; assay type: functional
[30] = tested on: NCI-H522; test: Growth inhibition of human NCI-H522 cells; assay type: functional
[31] = tested on: HT-29; test: Growth inhibition of human HT-29 cells; assay type: functional
[32] = tested on: LOX IMVI; test: Growth inhibition of human LOXIMVI cells; assay type: functional
[33] = tested on: UACC-62; test: Growth inhibition of human UACC62 cells; assay type: functional
[34] = tested on: RXF 393; test: Growth inhibition of human RXF393 cells; assay type: functional
[35] = tested on: U-251; test: Growth inhibition of human U251 cells; assay type: functional
[36] = tested on: OVCAR-3; test: Growth inhibition of human OVCAR-3 cells; assay type: functional
[37] = tested on: IGROV-1; test: Growth inhibition of human IGROV1 cells; assay type: functional
[38] = tested on: SK-OV-3; test: Growth inhibition of human SKOV3 cells; assay type: functional
[39] = tested on: NCI-H23; test: Growth inhibition of human NCI-H23 cells; assay type: functional
[40] = tested on: MDA-MB-468; test: Growth inhibition of human MDA-MB-468 cells; assay type: functional
[41] = tested on: Malme-3M; test: Growth inhibition of human MALME-3M cells; assay type: functional
[42] = tested on: SK-MEL-5; test: Growth inhibition of human SK-MEL-5 cells; assay type: functional
[43] = read-out: pLC50 (the source's name) (converted)

In the case of COc1cc(/C=C/c2cc(O)c(CCC(C)C)c(O)c2)cc2c1O[C@]1(C)CC[C@@H](O)C(C)(C)[C@H]1C2, the GI50 [1] is reported as 0.0174 µM, the LC50 [1] is reported as greater than 100 µM and the GI50 [2] is reported as 0.0288 µM. For the same compound, the LC50 [2] was 2.69 µM, the TGI ([2]; read-out: pTGI (converted)) was 0.295 µM and the GI50 [3] was 0.251 µM. For the same compound, the CC50 [3, 43] was greater than 100 µM, the TGI ([3]; read-out: pTGI (converted)) was 38.9 µM and the GI50 [4] was 0.214 µM. The LC50 [4] was 39.8 µM, the TGI ([4]; read-out: pTGI (converted)) was 11.5 µM and the GI50 [5] was 2.04 µM. The CC50 [5, 43] was greater than 100 µM, the GI50 [6] was 0.148 µM and the CC50 [6, 43] was greater than 100 µM. The TGI ([6]; read-out: pTGI (converted)) was 18.6 µM, the GI50 [7] was 1.51 µM and the LC50 [7] was greater than 100 µM. It also gave a TGI ([7]; read-out: pTGI (converted)) of 24 µM, a GI50 [8] of 0.794 µM and an LC50 [8] of 38 µM. For the same compound, the TGI ([8]; read-out: pTGI (converted)) was 10.5 µM, the GI50 [9] was 0.0331 µM and the LC50 [9] was 66.1 µM. For the same compound, the TGI ([9]; read-out: pTGI (converted)) was 1.35 µM, the GI50 [10] was 2.34 µM and the CC50 [10, 43] was greater than 100 µM. The TGI ([10]; read-out: pTGI (converted)) was 47.9 µM, the GI50 [11] was 10.7 µM and the LC50 (lethal concentration, 50% cell kill) [11] was 69.2 µM. The TGI ([11]; read-out: pTGI (converted)) was 26.9 µM, the GI50 [12] was 0.178 µM and the CC50 [12, 43] was greater than 100 µM. The TGI ([12]; read-out: pTGI (converted)) was 32.4 µM, the GI50 [13] was 0.0708 µM and the LC50 [13] was greater than 100 µM. It also gave a TGI ([13]; read-out: pTGI (converted)) of 17.8 µM, a GI50 [14] of 0.0603 µM and an LC50 [14] of 39.8 µM. It also gave a TGI ([14]; read-out: pTGI (converted)) of 11.2 µM, a GI50 [15] of 0.0468 µM and a CC50 [15, 43] of 47.9 µM. The TGI ([15]; read-out: pTGI (converted)) was 8.13 µM, the GI50 [16] was 4.47 µM and the TGI ([16]; read-out: pTGI (converted)) was 33.1 µM. For the same compound, the EC50 [17] was 0.4 µM, the GI50 [18] was 0.0891 µM and the LC50 [18] was greater than 100 µM. For the same compound, the TGI ([18]; read-out: pTGI (converted)) was 10.5 µM, the GI50 [19] was 0.447 µM and the LC50 [19] was greater than 100 µM. The TGI ([19]; read-out: pTGI (converted)) was 17.4 µM, the GI50 [20] was 0.0457 µM and the LC50 [20] was greater than 100 µM. For the same compound, the TGI ([20]; read-out: pTGI (converted)) was 18.6 µM, the EC50 [21] was 4.2 µM and the GI50 [22] was 0.0468 µM. The CC50 [22, 43] was 74.1 µM, the TGI ([22]; read-out: pTGI (converted)) was 2.4 µM and the GI50 [23] was 0.692 µM. For the same compound, the LC50 [23] was greater than 100 µM, the TGI ([23]; read-out: pTGI (converted)) was 3.55 µM and the GI50 [24] was 0.309 µM. For the same compound, the CC50 [24, 43] was 43.7 µM, the TGI ([24]; read-out: pTGI (converted)) was 15.8 µM and the GI50 [25] was 0.275 µM. For the same compound, the LC50 [25] was 28.8 µM, the TGI ([25]; read-out: pTGI (converted)) was 5.25 µM and the GI50 [26] was 3.39 µM. The LC50 [26] was 64.6 µM, the TGI ([26]; read-out: pTGI (converted)) was 21.9 µM and the GI50 [27] was 1.41 µM. For the same compound, the CC50 [27, 43] was greater than 100 µM, the TGI ([27]; read-out: pTGI (converted)) was 38 µM and the GI50 [28] was 0.166 µM. For the same compound, the LC50 (50% lethal concentration) [28] was greater than 100 µM, the TGI ([28]; read-out: pTGI (converted)) was 17.4 µM and the GI50 [29] was 0.741 µM. For the same compound, the LC50 [29] was greater than 100 µM, the TGI ([29]; read-out: pTGI (converted)) was 36.3 µM and the GI50 [30] was 1.32 µM. It also gave an LC50 (50% lethal concentration) [30] greater than 100 µM, a TGI ([30]; read-out: pTGI (converted)) of 24 µM and a GI50 [31] of 0.813 µM. The LC50 (50% lethal concentration) [31] was 97.7 µM, the TGI ([31]; read-out: pTGI (converted)) was 4.47 µM and the GI50 [32] was 0.0708 µM. For the same compound, the LC50 [32] was 5.89 µM, the TGI ([32]; read-out: pTGI (converted)) was 1.78 µM and the GI50 [33] was 0.195 µM. It also gave a CC50 [33, 43] of 32.4 µM, a TGI ([33]; read-out: pTGI (converted)) of 7.08 µM and a GI50 [34] of 0.01 µM. The CC50 [34, 43] was 8.32 µM, the TGI ([34]; read-out: pTGI (converted)) was 0.0891 µM and the GI50 [35] was 0.0631 µM. The LC50 [35] was 37.2 µM, the TGI ([35]; read-out: pTGI (converted)) was 12.9 µM and the GI50 [36] was 0.417 µM. It also gave an LC50 (50% lethal concentration) [36] of 56.2 µM, a TGI ([36]; read-out: pTGI (converted)) of 14.1 µM and a GI50 [37] of 0.513 µM. For the same compound, the LC50 [37] was greater than 100 µM, the TGI ([37]; read-out: pTGI (converted)) was 46.8 µM and the GI50 [38] was 11.5 µM. It also gave an LC50 [38] greater than 100 µM, a TGI ([38]; read-out: pTGI (converted)) of 97.7 µM and a GI50 [39] of 1.29 µM. It also gave an LC50 [39] of 81.3 µM, a TGI ([39]; read-out: pTGI (converted)) of 19.5 µM and a GI50 [40] of 0.851 µM. The LC50 [40] was 57.5 µM, the TGI ([40]; read-out: pTGI (converted)) was 4.37 µM and the GI50 [41] was 1.41 µM. It also gave an LC50 [41] of 63.1 µM, a TGI ([41]; read-out: pTGI (converted)) of 12.3 µM and a GI50 [42] of 0.0832 µM. It also gave an LC50 [42] of 4.47 µM and a TGI ([42]; read-out: pTGI (converted)) of 1.51 µM.
